# Ends that are not written are not given here.
# T1: VEGFR-3 (Mus musculus, UniProt P35917)
# T1 sequence (P35917 25-770): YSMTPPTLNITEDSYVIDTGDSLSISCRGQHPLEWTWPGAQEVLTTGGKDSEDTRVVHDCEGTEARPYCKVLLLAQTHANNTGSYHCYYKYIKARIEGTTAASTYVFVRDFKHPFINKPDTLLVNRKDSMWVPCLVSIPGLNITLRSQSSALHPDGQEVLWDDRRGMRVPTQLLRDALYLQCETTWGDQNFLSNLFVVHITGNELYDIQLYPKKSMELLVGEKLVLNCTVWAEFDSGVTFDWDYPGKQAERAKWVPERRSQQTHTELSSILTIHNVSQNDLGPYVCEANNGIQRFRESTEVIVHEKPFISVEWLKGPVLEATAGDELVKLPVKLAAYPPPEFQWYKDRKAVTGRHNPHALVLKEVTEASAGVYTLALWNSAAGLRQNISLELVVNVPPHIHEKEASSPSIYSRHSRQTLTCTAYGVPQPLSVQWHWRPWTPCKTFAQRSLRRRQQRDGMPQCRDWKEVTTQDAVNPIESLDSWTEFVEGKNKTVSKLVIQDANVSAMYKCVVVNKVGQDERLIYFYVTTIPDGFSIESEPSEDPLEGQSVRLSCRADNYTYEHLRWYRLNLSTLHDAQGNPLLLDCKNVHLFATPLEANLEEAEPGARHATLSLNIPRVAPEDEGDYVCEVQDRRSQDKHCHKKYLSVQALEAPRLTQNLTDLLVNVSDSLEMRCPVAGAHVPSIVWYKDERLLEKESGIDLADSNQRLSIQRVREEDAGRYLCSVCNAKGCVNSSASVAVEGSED
# T2: recombinant IgD2 domain of human VEGFR-3 (human, UniProt P35916 136-229)
# T2 sequence: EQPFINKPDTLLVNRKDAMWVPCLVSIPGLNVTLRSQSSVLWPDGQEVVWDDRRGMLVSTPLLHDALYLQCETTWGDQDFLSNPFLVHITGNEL
# T3: recombinant IgD2-3 domains of human VEGFR-3 (human, UniProt P35916 136-332)
# T3 sequence: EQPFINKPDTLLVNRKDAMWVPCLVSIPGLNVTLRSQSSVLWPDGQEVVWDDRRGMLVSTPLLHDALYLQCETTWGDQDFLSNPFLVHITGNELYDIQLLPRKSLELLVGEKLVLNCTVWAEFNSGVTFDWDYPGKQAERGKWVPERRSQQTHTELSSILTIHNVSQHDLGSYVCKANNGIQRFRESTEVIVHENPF
# T4: human VEGFR-3 extracellular domain (Fc fusion) (human, UniProt P35916 25-775)
# T4 sequence: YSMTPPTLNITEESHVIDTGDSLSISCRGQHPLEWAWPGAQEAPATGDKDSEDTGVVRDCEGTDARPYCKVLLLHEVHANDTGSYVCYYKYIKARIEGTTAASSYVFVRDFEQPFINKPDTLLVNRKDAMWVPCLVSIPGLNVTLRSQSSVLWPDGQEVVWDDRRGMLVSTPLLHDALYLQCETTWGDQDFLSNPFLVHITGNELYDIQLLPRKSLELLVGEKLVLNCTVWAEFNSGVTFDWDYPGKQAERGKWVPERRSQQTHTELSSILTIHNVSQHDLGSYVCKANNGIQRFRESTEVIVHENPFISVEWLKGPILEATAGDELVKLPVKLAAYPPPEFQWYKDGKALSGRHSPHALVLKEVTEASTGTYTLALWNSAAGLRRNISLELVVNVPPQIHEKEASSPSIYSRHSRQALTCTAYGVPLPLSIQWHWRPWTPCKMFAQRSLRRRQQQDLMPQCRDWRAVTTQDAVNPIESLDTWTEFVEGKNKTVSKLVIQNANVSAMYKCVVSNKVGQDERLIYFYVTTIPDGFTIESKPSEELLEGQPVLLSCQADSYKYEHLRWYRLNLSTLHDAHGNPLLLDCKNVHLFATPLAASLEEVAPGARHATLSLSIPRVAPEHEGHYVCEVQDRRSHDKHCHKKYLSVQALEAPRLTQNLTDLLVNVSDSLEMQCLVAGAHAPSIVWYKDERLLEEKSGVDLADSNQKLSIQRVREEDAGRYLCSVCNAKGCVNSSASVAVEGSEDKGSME
# T5: recombinant mouse VEGFR-3/Fc (mouse, UniProt P35917 25-770)
# T5 sequence: T1 sequence (P35917 25-770)
# B1: synthetic peptide PCAIWF (peptide)
# peptide: PCAIWF
# B2: phage WVCSGG (peptide)
# peptide: WVCSGG
# B3: NRP-2: neuropilin, co-receptor for VEGF; rat NRP-2 (protein)
# chain: QQDPPCGGRLNSKDAGYITSPGYPQDYPSHQNCEWVVYAPEPNQKIVLNFNPHFEIEKHDCKYDFIEIRDGDSESADLLGKHCGNIAPPTIISSGSVLYIKFTSDYARQGAGFSLRYEIFKTGSEDCSKNFTSPNGTIESPGFPEKYPHNLDCTFTILAKPRMEIILQFLTFDLEHDPLQVGEGDCKYDWLDIWDGIPHVGPLIGKYCGTKTPSKLRSSTGILSLTFHTDMAVAKDGFSARYYLVHQEPPENFQCNAPLGMESGRIANEQISASSTFSDGRWTPQQSRLHGDDNGWTPNVDSNKEYLQVDLRFLTMLTAIATQGAISRETQKGYYVKSYKLEVSTNGEDWMVYRHGKNHKVFQANNDATELVLNKLHTPLLTRFIRIRPQTWHLGIALRLELFGCRVTDAPCSNMLGMLSGLIADTQISASSTREYLWSPSAARLVSSRSGWFPRNPQAQPGEEWLQVDLGTPKTVKGVIIQGARGGDSITAMEARAFVRKFKVSYSLNGKDWEYIQDPRTQQPKLFEGNMHYDTPDIRRFEPVPAQYVRVYPERWSPAGIGMRLEVLGCDWTDSKPTVETLGPTVKSEETTTPYPMDEDATECGENCSFEDDKDLQLPSGFNCNFDFPEETCGWMYDRAKWLQSTWISSANPNDRTFPDDKNFLKLQSDGGREGQFGRLISPPVHLPRSPVCMEFQYQAMGGHGVALQVVREARQESKLLWVIREDQGSEWKHGRIILPSYDMEYQIVFEGVIGKGRSGEISIDDIRISTDVPLENCMEPISAFAVDIPEIHGGEGYEDEIDDDYEGDWNNSSSTSGAGSPSSGKEKSWLYTLDP
# B4: synthetic peptide WVCSGG (peptide)
# peptide: WVCSGG
# B5: phage PCAIWF (peptide)
# peptide: PCAIWF
# B6: synthetic peptide PSAIWF (peptide)
# peptide: PSAIWF
# Experiments:
# [1] = tested on: FGF receptors; details: cited from earlier work
# [2] = target: T1, VEGFR-3; assay: competition assay, binding of phage PCAIWF to immobilized VEGFR-3
# [3] = tested on: mouse VEGFR-3; assay: phage binding assay, immobilized mouse VEGFR-3; details: 10^8 TU in 50 μl PBS, 2 hours, room temperature; control insertless phage Fd; colony count or phage-FLISA; triplicate plating
# [4] = tested on: human VEGFR-3; assay: phage binding assay, immobilized human VEGFR-3; details: 10^8 TU in 50 μl PBS, 2 hours, room temperature; control insertless phage Fd; colony count or phage-FLISA; triplicate plating
# [5] = tested on: ERK1/2 pathway in lymphatic endothelial cells (LECs); assay: ERK1/2 phosphorylation in lymphatic endothelial cells; type: cell-based, human; details: growth factor 100 ng/ml, 10 min, 37°C, 1% DMSO, heparin 10 U/ml
# Method in brief: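 Human dermal lymphatic microvascular endothelial cells were cultured overnight in EBM2 with 2% FBS, then starved 18 h in EBM2 with 0.2% BSA. They were stimulated with VEGF-A, VEGF-C or FGF-1, with or without test peptide or scrambled peptide (30 μg/ml). Lysates were immunoblotted for total and phospho-ERK1/2 using infrared-dye secondaries, and the phospho/total intensity ratio was taken. Two experiments were run; ANOVA with Tukey.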
# [6] = target: T2, recombinant IgD2 domain of human VEGFR-3; assay: ELISA
# [7] = target: T3, recombinant IgD2-3 domains of human …; assay: ELISA
# [8] = target: T4, human VEGFR-3 extracellular domain (Fc …); assay: ELISA
# [9] = target: T5, recombinant mouse VEGFR-3/Fc; assay: phage binding assay
# [10] = target: T4, human VEGFR-3 extracellular domain (Fc …); assay: phage binding assay
# [11] = tested on: human VEGFR-1; assay: FLISA binding assay, NRP-2 to VEGFR-1; details: rat NRP-2, FLISA
# Method in brief: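 Human VEGFR-1 extracellular domain coated at 200 ng per well in PBS overnight at 4°C, then blocked with Odyssey blocking buffer. Wells incubated with NRP-1 or NRP-2 in PBS with 10% (v/v) DMSO and 10% blocking buffer, with or without peptide (100 μg/ml). Bound NRP detected with goat anti-NRP-1 or anti-NRP-2 serum (1:100), then IRDye 680LT anti-goat, by infrared scanning. Duplicate wells; ANOVA with Tukey.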
# [12] = target: human VEGFR-2 extracellular domain (Fc fusion) (human, UniProt P35968 20-764); assay: ELISA
# Sequence of human VEGFR-2 extracellular domain (Fc fusion) (P35968 20-764): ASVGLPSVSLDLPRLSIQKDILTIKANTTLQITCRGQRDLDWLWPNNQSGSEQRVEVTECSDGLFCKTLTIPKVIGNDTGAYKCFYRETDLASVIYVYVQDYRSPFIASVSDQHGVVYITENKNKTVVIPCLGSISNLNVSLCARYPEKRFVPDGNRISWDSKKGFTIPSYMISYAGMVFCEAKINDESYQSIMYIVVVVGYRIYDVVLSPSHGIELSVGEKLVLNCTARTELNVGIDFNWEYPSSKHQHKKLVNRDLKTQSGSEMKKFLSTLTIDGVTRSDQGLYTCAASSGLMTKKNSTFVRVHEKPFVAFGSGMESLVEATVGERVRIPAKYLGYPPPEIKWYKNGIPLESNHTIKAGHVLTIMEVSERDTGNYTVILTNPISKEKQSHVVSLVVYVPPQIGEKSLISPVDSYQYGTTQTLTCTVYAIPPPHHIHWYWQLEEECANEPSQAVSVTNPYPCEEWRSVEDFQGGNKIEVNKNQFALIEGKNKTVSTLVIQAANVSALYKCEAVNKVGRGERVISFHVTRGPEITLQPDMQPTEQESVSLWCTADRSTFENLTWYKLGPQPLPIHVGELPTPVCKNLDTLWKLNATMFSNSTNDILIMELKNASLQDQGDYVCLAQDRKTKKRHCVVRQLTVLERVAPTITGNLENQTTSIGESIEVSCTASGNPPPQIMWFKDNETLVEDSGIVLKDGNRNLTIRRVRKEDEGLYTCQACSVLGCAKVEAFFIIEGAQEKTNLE
# [13] = target: human VEGFR-1 extracellular domain (Fc fusion) (human, UniProt P17948 27-758); assay: ELISA
# Sequence of human VEGFR-1 extracellular domain (Fc fusion) (P17948 27-758): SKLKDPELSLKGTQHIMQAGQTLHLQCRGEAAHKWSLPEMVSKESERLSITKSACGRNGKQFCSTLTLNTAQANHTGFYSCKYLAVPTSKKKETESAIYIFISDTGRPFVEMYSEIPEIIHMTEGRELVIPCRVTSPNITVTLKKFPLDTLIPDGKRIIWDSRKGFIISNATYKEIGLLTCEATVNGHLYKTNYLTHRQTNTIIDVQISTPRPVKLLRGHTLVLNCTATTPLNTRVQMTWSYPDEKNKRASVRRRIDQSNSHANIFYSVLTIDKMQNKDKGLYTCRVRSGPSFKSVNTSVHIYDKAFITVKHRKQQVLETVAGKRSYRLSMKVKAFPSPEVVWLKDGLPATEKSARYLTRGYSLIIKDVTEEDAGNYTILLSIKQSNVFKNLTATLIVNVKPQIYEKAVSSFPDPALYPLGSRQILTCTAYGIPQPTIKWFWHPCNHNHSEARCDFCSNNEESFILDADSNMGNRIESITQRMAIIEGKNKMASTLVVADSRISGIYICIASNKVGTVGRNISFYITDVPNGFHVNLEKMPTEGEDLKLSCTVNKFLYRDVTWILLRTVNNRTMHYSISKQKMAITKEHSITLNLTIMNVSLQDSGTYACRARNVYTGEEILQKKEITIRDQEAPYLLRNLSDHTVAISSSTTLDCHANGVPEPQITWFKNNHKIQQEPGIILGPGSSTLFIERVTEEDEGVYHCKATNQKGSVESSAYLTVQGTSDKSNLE
molecule,measurement,setting,value
COc1c(C)c(C(=O)c2ccc(N)c(C(=O)[O-])c2)n2ccccc12.[Na+] [SSR128129E],effect on FGF receptors,[1],binds to and prevents the activation of all four FGF receptors
same,interaction with ligand-binding domain of the FGF receptors,[1],does not interact with the ligand-binding domain of the receptors
PSAIWF [PSAIWF],IC50,[2],~278 µM
WVCSGG [phage WVCSGG],phage binding to mouse VEGFR-3,[3],both phages bound to mouse and human VEGFR-3
same,phage binding to human VEGFR-3,[4],both phages bound to mouse and human VEGFR-3
"FGF-1: fibroblast growth factor, recombinant human ligand",phosphorylation of ERK1/2 upon growth factor stimulation,[5],phosphorylation of ERK1/2 increases
B1,binding result,[6],binds
same,binding result,[7],binds
same,binding result,[8],binds
B2,binding result,[9],binds
same,binding result,[10],binds
B3,NRP-2 binding to VEGFR-1,[11],strong interaction
B4,binding result,[6],binds
same,binding result,[7],binds
B5,binding result,[6],binds
same,binding result,[7],binds
same,binding result,[9],binds
same,binding result,[10],binds
B6,binding result,[12],binds
same,binding result,[8],binds
same,binding result,[13],binds

# — publication PMC5091360 (Science Advances, 2016)
